Shown are actives, neighbours in structure and some others; about 1.1% of the full set was active somewhere.
miR-122 sensor: miR-122 inhibition in Huh7 cells. activation (reporter increase), % at 12.5 µM. Huh7 miR-122 Renilla luciferase sensor, 48 h; neutral wells = 0, positive control = 100. AID 602342. hit rate 0.3% among 340,000;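 active means mean replicate activation score at least 90 and every replicate individually at or above 90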;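 further: higher luciferase means less miR-122 activity so hits act as miR-122 inhibitors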
CAL PDZ FP-1: inhibitors of human CAL PDZ peptide binding; purified CAL PDZ, TMR-peptide fluorescence polarization, 1 h; inhibition, % at 24.9 µM; hit rate 0.92% among 300,000;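 active means mean inhibition of at least 30% with at least half of replicates also reaching 30%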;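 further: 0% = DMSO neutral control and 100% = excess unlabeled competitor peptide PRC23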
C-LANA FP: inhibitors of KSHV LANA C-terminal domain DNA binding. AID 504423. inhibition, % at 9 µM. MBP-C-LANA/FAM-LBS DNA binding, fluorescence polarization. hit rate 0.078% among 340,000;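 active means highest replicate inhibition at or above 60% at 9 µM, even if other replicates fall short; inactive means all replicates below 60% inhibition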;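 further: 0% = neutral control wells and 100% = 4 µM acridine orange control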
Keap1-Nrf2 PPI: inhibitors of human Keap1-Nrf2 protein-protein interaction; Q14145; Keap1 Kelch-Nrf2 peptide fluorescence polarization, 1536-well; inhibition, % at 9.4 µM; hit rate 0.15% among 340,000; AID 504523; in the data active means inhibition above about 12%;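 further: human Keap1 Kelch domain with fluorescein labeled Nrf2 9mer peptide probe; 0% = neutral control wells and 100% = peptide positive control; higher means more block of Keap1 binding to Nrf2 peptide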
CAL PDZ FP-2: blocks peptide binding to human CAL PDZ domain. Q9HD26. purified CAL PDZ, TMR-peptide fluorescence polarization, 1 h. inhibition, % at 20 µM. hit rate 0.02% among 330,000. AID 504414;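 active means highest replicate inhibition of at least 40%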;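 further: plate controls were DMSO neutral control wells for no effect and unlabeled competitor peptide control wells for full effect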
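Test system: purified CerCALP PDZ construct; Compound dosing: one concentration, 20 µM compound; Also added: TMR-labelled reporter peptide T*-PRC34 bound in PDZ groove; Read-out: inhibition from polarization loss; Controls: unlabelled peptide and DMSO controls; Signal: FP readout, S and P plane fluorescence; Incubation: 1 h at RT.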
* marks the source's active call; other numbers are inactive results; / = no result shown; [ ] = remark or other dose.

SMILES | miR-122 sensor | CAL PDZ FP-1 | C-LANA FP | Keap1-Nrf2 PPI | CAL PDZ FP-2
COc1ccc(C(CNC(=O)Cc2ccc(Cl)c(Cl)c2)N(C)C)cc1 (stereo not given) | / | 2 | 1 | -5 | -3
CC(Cc1ccccc1)NC(=O)Cc1ccc([N+](=O)[O-])cc1 (stereo not given) | / | 30* | 1 | -1 | 1
CN1CC(C(=O)c2cccc(C(F)(F)F)c2)C(c2ccc(Cl)cc2)C1 (stereo not given) | 0 | 59* | -2 | -4 | 1
O=c1cc(C2CCNCC2)[nH][nH]1 | 156* | / | 1 | -4 | -1
COC(=O)[C@H]1[C@H](CO)[C@H]2Cn3c(ccc(-c4cccc(OC)c4)c3=O)[C@@H]1N2C(=O)c1cnccn1 | 3[16.7 µM] | / | / | / | /
O=C(Cc1ccccn1)N1CCCCN2[C@@H](CO)[C@H](c3ccc(-c4ccccc4)cc3)[C@@H]2C1 | -3[16.7 µM] | / | / | / | /
CC(=O)OC1CC(OC2C(O)CC(OC3C(O)CC(OC4CCC5(C)C(CCC6C5CC(O)C5(C)C(C7=CC(=O)OC7)CCC65O)C4)OC3C)OC2C)OC(C)C1OC1OC(CO)C(O)C(O)C1O (stereo not given) | 126* | 0 | 1 | 3 | 0
COc1cc2c(c(OC)c1OC)-c1ccc(O)c(=O)cc1C(NC(C)=O)CC2 (stereo not given) | 97* | -3 | -1 | -2 | -2
O=C1NC(=O)C(CCc2ccncc2)(Cc2cccc(Cl)c2Cl)C(=O)N1c1ccc(Br)cc1 (stereo not given) | 491* | -2 | -2 | -22 | -2
Cc1ccc2c(C)c3ccc4ccccc4c3c[n+]2c1 | 9 | 38* | -7 | 1 | -2
CN=C1CN(O)C(c2ccccc2)c2cc(Cl)ccc2N1 (stereo not given) | 111* | / | 1 | 1 | -2
COC(=O)[C@H]1[C@H](CO)[C@H]2Cn3c(ccc(-c4ccccc4)c3=O)[C@@H]1N2CCc1ccccc1 | -2[16.7 µM] | / | / | / | /
CN(C)C(=O)On1c(-c2ccccc2)nc2ccc(Cl)cc21 | 1 | 1 | 2 | -3 | -1
O=[N+]([O-])c1ccc(-c2ccccc2)c([As](=O)(O)O)c1 | 0 | / | 1 | -3 | 0
O=C(Cc1cccnc1)N1CCCCN2[C@H](CO)[C@H](c3ccc(/C=C/c4ccccc4)cc3)[C@H]2C1 | -1[16.7 µM] | / | / | / | /
Cc1ccc(-n2c(O)c(C=NC3CCCC3)c(=O)[nH]c2=O)c(C)c1 | 1 | 49* | 1 | 4 | 0
CC/C(CC(c1ccccc1)c1c(O)c2ccccc2oc1=O)=N\NC(N)=S (stereo not given) | / | 65* | 1 | 1 | -1
COc1cccc(C(=O)C2CN(C)CC2c2ccc(Cl)cc2)c1 (stereo not given) | / | -3 | 0 | 0 | -3
Cc1ccc(N2C(=O)CC(=O)NC2=O)cc1 | -51 | -4 | 0 | 0 | 0
CCCCOC(=O)c1ccccc1C(=O)OCCCC | -6 | 42* | 1 | 1 | 0
C[C@]12CC[C@H](O)C[C@H]1CC[C@@H]1[C@@H]2CC[C@]2(C)[C@@H](C3=CC(=O)OC3)CC[C@]12O | 123* | -3 | -1 | -2 | -1
O=C1NC(=S)N(c2ccc(F)cc2)C(=O)/C1=C\c1ccoc1 | -4 | -5 | 88* | -19 | 2
CCOC(=O)c1ccccc1N | -3 | 7 | 1 | -4 | 0
CC(C)C[C@H]1C(=O)N2CCC[C@H]2[C@]2(O)O[C@](NC(=O)[C@@H]3C=C4c5cccc6[nH]cc(c56)C[C@H]4N(C)C3)(C(C)C)C(=O)N12 | -5 | -2 | 67* | 34* | -1
O=C(Cc1ccccc1)N1C[C@@H]2[C@H](c3ccccc31)[C@@H](CO)N2Cc1ccccc1 | -17[16.7 µM] | / | / | / | /
COc1cccc(-c2ccc([C@H]3[C@@H](CO)N4CCCCN(C(=O)Cc5ccncc5)C[C@H]34)cc2)c1 | 7[16.7 µM] | / | / | / | /
COc1ccc(C#Cc2ccc([C@H]3[C@H](CO)N4CCCCN(C(=O)Cc5ccncc5)C[C@@H]34)cc2)cc1 | 9[16.7 µM] | / | / | / | /
O=[N+]([O-])c1ccc2c(c1)C(c1ccccc1)=NCCN2 | / | 33* | -2 | 1 | 0
O=C(O)[C@H]1[C@H](CO)[C@H]2Cn3c(ccc(-c4ccncc4)c3=O)[C@@H]1N2C(=O)C1CCC1 | 8[16.7 µM] | / | / | / | /
